How the values were obtained:
[1] = biological target: T1, Monoglyceride lipase (Homo sapiens, UniProt Q99685); experiment: Inhibition of human recombinant MAGL using 4-nitrophenylacetate as substrate incubated for 30 mins by microplate reader assay
T1 sequence (Q99685 whole entry): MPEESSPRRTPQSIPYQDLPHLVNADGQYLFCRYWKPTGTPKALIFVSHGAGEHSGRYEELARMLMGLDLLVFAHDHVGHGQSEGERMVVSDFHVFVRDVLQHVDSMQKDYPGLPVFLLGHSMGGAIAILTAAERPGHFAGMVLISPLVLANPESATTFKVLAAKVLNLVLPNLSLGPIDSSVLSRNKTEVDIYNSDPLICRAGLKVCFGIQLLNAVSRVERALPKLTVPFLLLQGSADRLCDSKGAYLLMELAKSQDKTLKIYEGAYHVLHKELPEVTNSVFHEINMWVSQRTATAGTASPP
In short: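 Human recombinant MAGL, 11 ng/well, in 10 mM Tris pH 7.2 with 1 mM EDTA and 0.1 mg/mL BSA, at room temperature. 4-NPA 133.3 µM stock added; enzyme added last. Absorbance at 405 nm after 30 min, minus a no-enzyme blank for each concentration. Sigmoidal fit; duplicates of three independent experiments.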

[2] = Antiproliferative activity against human PDAC-3 cells assessed as inhibition of cell growth incubated for 72 hrs by SRB assay; assay type: functional, cell-based; conditions: PDAC-3, 72 h
In short: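 Primary patient-derived PDAC-3 cells, cultured under 20 passages in RPMI-1640 with 10% NBCS. Compounds dissolved in DMSO and tested at 8 concentrations, 156.25 to 20 000 nM. Growth read by sulforhodamine-B assay.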

[3] = test system: HCT-116; experiment: Antiproliferative activity against human HCT116 cells as reduction in cell growth measured after 96 hrs by Celltiter-glo luminescent assay; assay type: functional, cell-based; conditions: HCT-116, 96 h
In short: (§1)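 Cell lines kept at 37 °C, 5% CO2; 5 × 10^2 cells per well, compound added the day after seeding at 200 to 0.02 µM. Viability read after 96 h by CellTiter-Glo luminescence. IC50 from logistic dose-response curves, in triplicate; error bars are SD.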

[4] = test system: MDA-MB-231; experiment: Antiproliferative activity against human MDA-MB-231 cells as reduction in cell growth measured after 96 hrs by Celltiter-glo luminescent assay; assay type: functional, cell-based; conditions: MDA-MB-231, 96 h; in short: as §1
[5] = Cytotoxicity against cancer-derived human organoids in HGSOC patient assessed as reduction in cell viability up to 100 uM measured after 96 hrs by Celltiter-glo luminescent assay; assay type: functional, Neoplasm; conditions: dose microM <=100
In short: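 Organoids from three HGSOC patients. Tissue digested with 2 mg/mL collagenase for 30 min, embedded in BME matrix and cultured. Treated at 100 µM, with carboplatin as positive control. Viability read by CellTiter-Glo luminescence.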

[6] = test system: OVCAR-3; experiment: Antiproliferative activity against human OVCAR3 cells as reduction in cell growth measured after 96 hrs by Celltiter-glo luminescent assay; assay type: functional, cell-based; conditions: OVCAR-3, 96 h; in short: as §1
[7] = test system: SK-OV-3; experiment: Antiproliferative activity against human SKOV3 cells as reduction in cell growth measured after 96 hrs by Celltiter-glo luminescent assay; assay type: functional, cell-based; conditions: SK-OV-3, 96 h; in short: as §1
[8] = test system: Caov-3 cell line; experiment: Antiproliferative activity against human CAOV3 cells as reduction in cell growth measured after 96 hrs by Celltiter-glo luminescent assay; assay type: functional, cell-based; conditions: Caov-3, 96 h; in short: as §1

| SMILES | IC50 [1] | also measured |
| --- | --- | --- |
| CC(C)c1ccc(C(=O)C2CCN(C(=O)c3ccnc(O)c3)CC2)cc1 | > 10000 nM |  |
| CC(C)c1ccc(C(=O)C2CCN(C(=O)c3cccc(O)n3)CC2)cc1 | > 10000 nM |  |
| O=C(c1ccc(S(=O)(=O)c2ccccc2)cc1)C1CCN(C(=O)c2cccc(O)c2)CC1 | 3400 nM |  |
| Nc1ccn([C@@H]2O[C@H](CO)[C@@H](O)C2(F)F)c(=O)n1 [GEMCITABINE] |  | IC50 [2]: 5.54 nM |
| O=C(c1ccc(-c2cn(CCCc3ccccc3)nn2)cc1)C1CCN(C(=O)c2cccc(O)c2)CC1 | 3300 nM |  |
| O=C(c1ccc(-c2cn(Cc3ccccc3)nn2)cc1)C1CCN(C(=O)c2cccc(O)c2)CC1 | 4400 nM |  |
| O=C(c1ccc(Sc2ccccc2)cc1)C1CCN(C(=O)c2cccc(O)c2)CC1 | 74 nM |  |
| O=C(c1ccc([S+]([O-])c2ccccc2)cc1)C1CCN(C(=O)c2cccc(O)c2)CC1 (stereo not given) | 4300 nM |  |
| CC(C)c1ccc(C(=O)C2CCN(C(=O)c3cc(O)ccc3C(F)(F)F)CC2)cc1 | 8200 nM |  |
| CC(C)c1ccc(C(=O)C2CCN(C(=O)c3cc(O)ccc3[N+](=O)[O-])CC2)cc1 | 4500 nM |  |
| CC(C)c1ccc(C(=O)C2CCN(C(=O)c3cc(O)ccc3N)CC2)cc1 | > 10000 nM |  |
| CC(C)c1ccc(C(=O)C2CCN(C(=O)c3cc(O)ccn3)CC2)cc1 | > 10000 nM |  |

More lines, in order of falling IC50 [1], values ahead:

| IC50 [1] | SMILES | also measured |
| --- | --- | --- |
| 2300 nM | Cc1ccc(O)cc1C(=O)N1CCC(C(=O)c2ccc(C(C)C)cc2)CC1 |  |
| 2000 nM | CC(C)c1ccc(C(=O)C2CCN(C(=O)c3cncc(O)c3)CC2)cc1 |  |
| 1000 nM | O=C(c1ccc(-c2cn(-c3ccccc3)nn2)cc1)C1CCN(C(=O)c2cccc(O)c2)CC1 |  |
| 758 nM | O=C(c1ccc(Nc2ccccc2)cc1)C1CCN(C(=O)c2cccc(O)c2)CC1 |  |
| 368 nM | O=C(c1ccc(C2CC2)cc1)C1CCN(C(=O)c2cccc(O)c2)CC1 |  |
| 278 nM | O=C(c1ccc(Oc2ccccc2)cc1)C1CCN(C(=O)c2cccc(O)c2)CC1 |  |
| 142 nM | CC(C)c1ccc(C(=O)C2CCN(C(=O)c3cccc(O)c3)CC2)cc1 |  |
| 130 nM | COc1nn(-c2ccc(NC(=O)OCc3ccccc3)c(C)c2)c(=O)o1 | IC50 [3]: 38000 nM; IC50 [4]: 83000 nM; inhibition (INH) [5]: 50%; IC50 [6]: 53000 nM; IC50 [7]: 33000 nM; IC50 [8]: 95000 nM |
| 129 nM | O=C(c1ccc(C2CCCCC2)cc1)C1CCN(C(=O)c2cccc(O)c2)CC1 |  |
| 81 nM | CC(C)c1ccc(C(=O)C2CCN(C(=O)c3cc(O)ccc3F)CC2)cc1 |  |
| 78 nM | O=C(c1ccc(Cc2ccccc2)cc1)C1CCN(C(=O)c2cccc(O)c2)CC1 |  |
| 31 nM | CC(C)c1ccc(C(=O)C2CCN(C(=O)c3cc(O)c(F)cc3F)CC2)cc1 |  |
